From ChEMBL document CHEMBL5113397, “Identification, optimization, and biological evaluation of 3-O-β-chacotriosyl ursolic acid derivatives as novel SARS-CoV-2 entry inhibitors by targeting the prefusion state of spike protein” (Eur J Med Chem, 2022)

Columns and labels:
Spike glycoprotein = Spike glycoprotein (Severe acute respiratory syndrome coronavirus 2, UniProt P0DTC2); assay: Binding affinity to SARS-CoV-2 Spike trimer protein by SPR analysis
Procedure, shortened: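 Compound photo-crosslinked onto the chip; recombinant S-trimer injected at a series of concentrations in PBST (0.1% Tween 20, pH 7.4). Run at 4 °C, 600 s association, 360 s dissociation, 0.5 µL/s flow. Chip regenerated with glycine-HCl pH 2.0; KD from the SPR signals.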

[1] = Cytotoxicity against African green monkey Vero E6 cells assessed as inhibition of cell growth incubated for 48 hrs by MTT assay; assay type: toxicity, cell-based, Vero C1008; details: chlorocebus sabaeus
Procedure, shortened: (§1)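 Monolayers of 293T-ACE2 or Vero E6 cells in DMEM with 10% FBS were PBS-rinsed and exposed to compounds for 48 h. MTT 0.5 mg/mL was then added for 4 h at 37 °C, formazan dissolved in DMSO, and absorbance read at 570 nm.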

[2] = Cytotoxicity against human HEK293T cells overexpressing human ACE2 assessed as inhibition of cell growth incubated for 48 hrs by MTT assay; assay type: toxicity, cell-based, HEK-293T; procedure, shortened: as §1
[3] = Selectivity index, ratio of CC50 for cytotoxicity against African green monkey Vero E6 cells to EC50 for antiviral activity against SARS-CoV-2 Wuhan-Hu-1 infected African green monkey Vero E6 cells; assay type: toxicity, cell-based, Vero C1008; details: read-out: Ratio CC50/EC50
SARS-CoV-2 [4] = assay: Antiviral activity against SARS-CoV-2 Wuhan-HU-1 infected African green monkey Vero E6 cells preincubated for 1 hrs followed by incubation with virus 1 hr and measured after 24 hrs by fluorescence assay; assay type: functional, organism-based; details: Severe acute respiratory syndrome coronavirus 2, Wuhan-HU-1, Vero C1008
SARS-CoV-2 [5] = assay: Antiviral activity against pseudovirus SARS-CoV-2 spike protein expressed in human HEK293T cells assessed as inhibition of spike protein S2 subunit mediated membrane fusion in African green monkey Vero E6 cells at 2.5 to 20 uM incubated for 0.5 hr and measured after 24 hrs by inverted fluorescence microscopy; assay type: functional, organism-based; details: Severe acute respiratory syndrome coronavirus 2, dose 2.5-20 µM, time 24.5 hrs, DDE = dose-dependent effect
Procedure, shortened: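 Effector HEK-293T cells were transfected with GFP/SARS-CoV-2 S plasmid, or an EGFP-only vector as control. They were treated with or without graded compound for 30 min, then overlaid on Vero-E6 target cells seeded 6 h before. After 24 h, three random fields were imaged by inverted fluorescence microscopy.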

SARS-CoV-2 [6] = assay: Antiviral activity against SARS-CoV-2 Wuhan-HU-1 infected African green monkey Vero E6 cells assessed as reduction in N-protein expression at 0.55 to 15 uM by indirect immunofluorescence assay; assay type: functional, organism-based; details: Severe acute respiratory syndrome coronavirus 2, dose 0.55-15 µM, DDE = dose-dependent effect

## COc1ccccc1NC(=O)[C@]12CC[C@@H](C)[C@H](C)[C@H]1C1=CC[C@@H]3[C@@]4(C)CC[C@H](O[C@@H]5O[C@H](CO)[C@@H](O[C@@H]6O[C@@H](C)[C@H](O)[C@@H](O)[C@H]6O)[C@H](O)[C@H]5O[C@@H]5O[C@@H](C)[C@H](O)[C@@H](O)[C@H]5O)C(C)(C)[C@@H]4CC[C@@]3(C)[C@]1(C)CC2
Spike glycoprotein
  Kd: 13.9 µM
[1]
  CC50 at 48 h: > 100 µM
[2]
  CC50 at 48 h: 43.3 µM
[3]
  selectivity ratio: > 42
SARS-CoV-2 [4]
  EC50: 2.38 µM

## COc1ccc(CNC(=O)[C@]23CC[C@@H](C)[C@H](C)[C@H]2C2=CC[C@@H]4[C@@]5(C)CC[C@H](O[C@@H]6O[C@H](CO)[C@@H](O[C@@H]7O[C@@H](C)[C@H](O)[C@@H](O)[C@H]7O)[C@H](O)[C@H]6O[C@@H]6O[C@@H](C)[C@H](O)[C@@H](O)[C@H]6O)C(C)(C)[C@@H]5CC[C@@]4(C)[C@]2(C)CC3)cc1
[2]
  CC50 at 48 h: > 100 µM

## COc1cccc(OC)c1NC(=O)[C@]12CC[C@@H](C)[C@H](C)[C@H]1C1=CC[C@@H]3[C@@]4(C)CC[C@H](O[C@@H]5O[C@H](CO)[C@@H](O[C@@H]6O[C@@H](C)[C@H](O)[C@@H](O)[C@H]6O)[C@H](O)[C@H]5O[C@@H]5O[C@@H](C)[C@H](O)[C@@H](O)[C@H]5O)C(C)(C)[C@@H]4CC[C@@]3(C)[C@]1(C)CC2
Spike glycoprotein
  Kd: 0.78 µM
SARS-CoV-2 [5]
  inhibition: Dde
SARS-CoV-2 [6]
  Activity: Dde
[1]
  CC50 at 48 h: > 100 µM
[2]
  CC50 at 48 h: > 100 µM
[3]
  selectivity ratio: > 48.8
SARS-CoV-2 [4]
  EC50: 2.05 µM

## C[C@H]1[C@H](C)CC[C@]2(C(=O)NCc3ccccc3)CC[C@]3(C)C(=CC[C@@H]4[C@@]5(C)CC[C@H](O[C@@H]6O[C@H](CO)[C@@H](O[C@@H]7O[C@@H](C)[C@H](O)[C@@H](O)[C@H]7O)[C@H](O)[C@H]6O[C@@H]6O[C@@H](C)[C@H](O)[C@@H](O)[C@H]6O)C(C)(C)[C@@H]5CC[C@]43C)[C@H]12
[2]
  CC50 at 48 h: > 100 µM
